From PubChem BioAssay
Beta apoptosis = beta cell apoptosis inhibition | 0.8% of 300,000 active | protection from apoptosis, % (test concentration not listed) | INS-1E cytokine-induced death, ATP luminescence, 48 h; percent of positive-control rescue, neutral wells zero;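 active = Every replicate reaches about 75%, or at least half do and their mean reaches it too, limit read from the data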;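 also: 0% = cytokine-treated negative control wells and 100% = positive control rescue; higher means more ATP so stronger rescue from cytokine killing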
Mdm2-MdmX inh = disrupts the human Mdm2-MdmX interaction; O15151+Q00987; SaOS-2 split-luciferase Mdm2/MdmX complementation, luminescence; inhibition, % at 8 µM; 3% of 330,000 active;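 active = inhibition of at least 50% at 8 µM in the primary screen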
Target sequence (O15151 whole entry, looked up): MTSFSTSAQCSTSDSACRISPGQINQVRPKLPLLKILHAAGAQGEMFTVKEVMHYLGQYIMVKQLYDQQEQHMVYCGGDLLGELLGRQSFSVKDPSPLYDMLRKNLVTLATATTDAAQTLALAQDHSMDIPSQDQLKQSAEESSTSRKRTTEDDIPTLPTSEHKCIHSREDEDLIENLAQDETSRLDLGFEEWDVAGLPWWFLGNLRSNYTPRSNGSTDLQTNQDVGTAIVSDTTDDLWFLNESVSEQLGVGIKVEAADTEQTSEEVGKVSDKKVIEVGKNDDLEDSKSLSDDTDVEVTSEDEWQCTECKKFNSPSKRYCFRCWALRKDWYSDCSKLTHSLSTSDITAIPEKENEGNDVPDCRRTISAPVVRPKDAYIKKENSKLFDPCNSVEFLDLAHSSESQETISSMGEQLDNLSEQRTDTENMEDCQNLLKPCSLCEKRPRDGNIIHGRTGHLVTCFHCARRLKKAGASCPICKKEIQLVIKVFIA
Target sequence (Q00987 whole entry, looked up): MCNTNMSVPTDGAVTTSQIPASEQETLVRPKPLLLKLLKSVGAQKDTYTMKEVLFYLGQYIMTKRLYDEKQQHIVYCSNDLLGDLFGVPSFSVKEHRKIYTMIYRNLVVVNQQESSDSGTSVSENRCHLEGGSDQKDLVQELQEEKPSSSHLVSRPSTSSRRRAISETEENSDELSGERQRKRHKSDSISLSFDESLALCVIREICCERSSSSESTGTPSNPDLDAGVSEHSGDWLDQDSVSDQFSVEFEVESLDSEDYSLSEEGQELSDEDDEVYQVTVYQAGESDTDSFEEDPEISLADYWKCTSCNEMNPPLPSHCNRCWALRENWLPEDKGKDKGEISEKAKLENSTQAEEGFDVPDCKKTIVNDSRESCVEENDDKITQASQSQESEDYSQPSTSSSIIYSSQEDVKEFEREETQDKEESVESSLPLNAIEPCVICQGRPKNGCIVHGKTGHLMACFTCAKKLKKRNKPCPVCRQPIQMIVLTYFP
SKKanGAS inh = blocks kanamycin growth of S. pyogenes SKKanGAS strain | BacTiter-Glo, 6 h | inhibition, % at 7.5 µM | 1.3% of 300,000 active | AID 1662;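 active = mean replicate score, as percent of positive control median, at least 50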;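 also: strain carries kanamycin resistance gene driven by streptokinase promoter and grows in 40 µg/ml kanamycin; loss of luminescence reflects streptokinase promoter inhibition or plain growth inhibition; 0% = median of DMSO wells and 100% = positive control at its reference dose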
CSC inhib = cancer stem cell inhibition; inhibition, % at 7.5 µM; cancer stem cell-like cells viability, luminescence; 1.1% of 300,000 active; in the data active = inhibition above about 75%; tested in HMLE shEcad cells
CHOP UPR activ = apoptotic UPR (CHOP) activation | CHO-CHOP luciferase reporter, luminescence; percent of tunicamycin response over DMSO baseline | activation, % at 10 µM | 0.34% of 330,000 active | AID 449763;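 active = at 10 µM dose, activation of 40% or more, normalized to positive control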;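 also: 100% = tunicamycin at 10 µg/mL and 0% = DMSO alone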
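assay system = CHO CHOP reporter cells | amount = 500 CHO-CHOP cells per well | buffer or medium = F12 with 10% FBS | incubation = 16-18 h cell attachment, then 6 h compound exposure, 37 °C | detection = luminescence read with Steady-Glo | read-out = percent activation relative to tunicamycin control | controls = tunicamycin high control, DMSO low control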
XBP1 UPR activ = adaptive UPR (XBP1) activation. 0.33% of 330,000 active. activation, % at 20 µM. CHO-XBP1 luciferase reporter, IRE1-XBP1 UPR activation, luminescence; percent of tunicamycin response, DMSO as zero. AID 463104;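 active = versus positive control, 20 µM dose yields 30% or more activation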;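 also: 100% = tunicamycin at 10 µg/mL and 0% = DMSO only wells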
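Material: CHO cell line with stable XBP1 luciferase reporter; buffer or medium: F12 medium containing 10% fetal bovine serum; compound: single point, 20 µM final compound, 1% DMSO; incubation: 6 h treatment, 37 °C; measured by: glow luminescence from Steady-Glo reagent; evaluation: activation, % of tunicamycin; control set: tunicamycin high, DMSO low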
Mdm2-MdmX conf = confirmation of human Mdm2/MdmX interaction inhibitors | shares compounds with Mdm2-MdmX inh | Mdm2-MdmX binding, luminescent assay | inhibition, % at 8 µM | 55% of 10,000 active | AID 489028; in the data active = inhibition above about 40%
Full FLuc ctr = inhibits full-length luciferase, flagging false Mdm2/MdmX hits | SaOS-2 full-length luciferase counterscreen, luminescence | inhibition, % at 8 µM | AID 504607 | 77% of 6,200 active | shares compounds with Mdm2-MdmX inh;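 active = mean inhibition at 8 µM reaching about 37%, which flags the compound as non-specific, limit read from the data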;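 also: p53-null SaOS-2 cells with luciferase driven by a doxycycline-inducible promoter; compound on cells about two nights before reading with doxycycline added after day one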
Starred values were filed as active, the others as inactive; x = no result given. Compounds with a hit are over-represented: about 4.8% of the library has one in this group of screens.

SMILES | Beta apoptosis | Mdm2-MdmX inh | SKKanGAS inh | CSC inhib | CHOP UPR activ | XBP1 UPR activ | Mdm2-MdmX conf | Full FLuc ctr
COc1cccc(-n2c(C)cc(/C=C3\C(=N)N4N=C(CC(=O)N5CCOCC5)SC4=NC3=O)c2C)c1 | -8 | 15 | 43 | -6 | 5 | 0 | x | x
COc1cccc(CN2CCC(N(CCc3ccccc3)Cc3ccccc3)CC2)c1OC | 113* | 61* | -4 | 77* | 0 | -1 | 28 | x
O=C(NCc1ccc2c(c1)OCO2)c1nc(S(=O)(=O)Cc2ccccc2)ncc1Cl | x | 63* | -3 | x | 11 | -6 | 45* | 14
CCC(Sc1nc2cc(OC)c(OC)cc2c(=O)n1Cc1ccco1)C(=O)NCCOC (stereo unspecified) | 4 | 15 | 4 | 3 | -1 | 3 | x | x
COc1ccc([C@H]2[C@H]3C=CC[C@@H](C)[C@@H]3C(=O)N2Cc2ccccc2)cc1Cl | -17 | 34 | 22 | 6 | 0 | -4 | x | x
Cc1ccc(S(=O)(=O)N2CCN(C(=O)NCc3ccc(C(=O)O)cc3)CC2)cc1 | -6 | 20 | -5 | -16 | -1 | -1 | x | x
COc1ccc(S(=O)(=O)N2CCN(CC(=O)c3ccc(O)c(O)c3)CC2)cc1 | -5 | 8 | -2 | 23 | 18 | 14 | x | x
O=C(ONC1=NCCCCC1)c1c(F)cccc1F | -5 | 65* | -6 | 7 | 1 | -1 | 27 | x
N#CC(C(=O)CCN1C(=O)C2CC=CCC2C1=O)c1nc2ccccc2[nH]1 (stereo unspecified) | 0 | -2 | -1 | x | -1 | -2 | x | x
O=C(CCCN1C(=O)/C(=C\c2cccc(Br)c2)SC1=S)Nc1cccnc1 | -6 | 100* | 8 | 47 | -2 | -3 | 86* | 24
O=S(=O)(c1ccccc1)c1ncc(C(F)(F)F)cc1Cl | x | 61* | -5 | x | 19 | -4 | 32 | x
COc1cc2cc(Oc3ccc4ccc(=O)oc4c3)c(=O)oc2cc1OC(C)=O | -4 | -16 | 46 | 6 | 1 | 2 | x | x
Cc1nc2nc(-c3cccs3)[nH]c2cc1Br | 8 | -79 | 18 | 12 | 6 | 3 | x | x
O=C(Nc1ccccc1Oc1ccccc1)c1cc([N+](=O)[O-])ccc1Cl | -10 | 79* | 2 | 1 | 2 | -2 | 48* | 68*
CCOC(=O)C1CCN(C(=O)C2COc3ccccc3O2)CC1 (stereo unspecified) | 0 | 18 | -2 | -10 | -1 | -1 | x | x
COc1cccc(CNC(=O)c2nnn(CC(=O)Nc3cccc(C)c3)c2N)c1 | -4 | 16 | -1 | -5 | 0 | -3 | x | x
COc1ccc(C2CC(O)(c3ccccc3)Oc3c(C)ccc(C)c32)cc1 (stereo unspecified) | -5 | 51* | 89* | x | 4 | 2 | 25 | x
COc1ccc(CN(C2CC2)S(=O)(=O)c2ccccc2Br)cc1 | x | 51* | x | x | 3 | 2 | 0 | x
O=S(=O)(N(Cc1ccccc1)[C@H](CO)Cc1ccccc1)N(Cc1ccccc1)[C@H](CO)Cc1ccccc1 | 0 | 36 | x | x | 7 | 8 | x | x
Cc1nc(-c2ccc(NC(=O)c3ccccc3)cc2)cs1 | -4 | -179 | 11 | 24 | 0 | -8 | x | x
Cc1ccc(C)c(S(=O)(=O)N2CCN(C(=O)CN3C(=O)NC(C)(C)C3=O)CC2)c1 | -5 | -2 | x | 0 | 1 | 0 | x | x
CCC(=NNC(=O)c1ccc2c(c1)nc(C)n2CC)c1cc(F)ccc1O | 90* | 58* | x | 21 | -1 | 3 | 22 | x
CC(NCCC(c1ccccc1)c1ccccc1)c1ccccc1 (stereo unspecified) | 19 | 58* | 2 | 18 | 0 | -4 | 16 | x
CCOc1ccc(N(CC(=O)NC2CCCCC2)C(=O)CCC(=O)Nc2nccs2)cc1 | 0 | 12 | 3 | x | 0 | -5 | x | x
N/C(=N\OC(=O)c1ccc2ccccc2c1)c1ccccn1 | -1 | 70* | -4 | 3 | -8 | -6 | 49* | 111*
SMILES | Beta apoptosis | Mdm2-MdmX inh | SKKanGAS inh | CSC inhib | CHOP UPR activ | XBP1 UPR activ | Mdm2-MdmX conf | Full FLuc ctr
COc1cc(/C=N/NC(=O)c2cc(-c3cccc(OC(C)C)c3)nc3ccccc23)ccc1O | 6 | 88* | 25 | 32 | 11 | 1 | 59* | 57*
N/C(=N\OC(=O)c1ccc2ccccc2c1)c1cccc([N+](=O)[O-])c1 | -7 | 83* | -2 | -10 | 7 | 3 | 4 | x
Cc1ccccc1N1C(=O)c2ccccc2N2C(=O)c3ccccc3C12 (stereo unspecified) | 2 | 17 | -1 | 0 | -1 | -5 | x | x
Cc1cc2c(cc1C)C(c1ccccc1OC(C)C)CC(=O)N2 (stereo unspecified) | 41 | 57* | 6 | 96* | 1 | -4 | 55* | 43*
O=C(C1CCN(Cc2ccc(OCc3ccccc3)cc2)CC1)N1CCCC1 | -8 | -10 | -1 | -7 | 2 | -2 | x | x
CC1(C)CC(=O)c2c(O)cc(OCC(=O)N3CCN(c4ccccc4)CC3)cc2O1 | 2 | 7 | 8 | -5 | -2 | -4 | x | x
COC(=O)c1ccc(CSc2nnc(Nc3ccccc3OC)s2)o1 | -4 | 62* | -6 | 33 | 1 | 1 | 57* | 84*
Cc1ccccc1-n1c(SCC(=O)Nc2ccccc2Cl)nc2n[nH]c(C)c2c1=N | 1 | 66* | 11 | 16 | 3 | 5 | 12 | x
Cc1ccc(/C=N/Nc2nc3ccccc3[nH]2)s1 | 15 | -93 | 7 | 30 | 6 | -1 | x | x
COc1cc2c3nnc(-c4ccc(F)cc4)c-3cn(Cc3cccc(C)c3)c2cc1OC | 23 | 97* | -1 | 18 | 11 | 10 | 99* | 87*
Cc1c(C=Nc2ccc(S(=O)(=O)N(C)C)cc2)c(O)[nH]c(=O)c1C#N | -1 | 6 | -8 | 3 | -2 | -1 | x | x
CC(C)OCCCn1c(=N)c(C(N)=S)cc2c(=O)n3ccccc3nc21 | x | 61* | -5 | 3 | 1 | 0 | 30 | x
O=C(NNc1nc(-c2ccc(F)cc2)cs1)c1ccccc1 | -3 | 62* | 68* | 16 | 0 | 2 | 49* | 50*
